A selection: hits, their analogues and other compounds. The true share with any hit is near 5.7%.
Calb FLC: affects C. albicans growth with fluconazole; C. albicans CaCi-2 (fluconazole-resistant clinical isolate) + fluconazole, Alamar Blue growth, 48 h; growth inhibition, % (test concentration not listed); 300,000 tested, 0.57% active; AID 1979;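 active means growth inhibition above about 58% in most replicates, limit read from the data, passing the limit was not always enough; inconclusive means exactly half the replicates above a set limit; inactive means most replicates below a set limit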;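 further: all wells also contain fluconazole at 8 µg/ml as a sub-toxic cotreatment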
T cruzi inh: blocks replication of Trypanosoma cruzi. T. cruzi beta-gal in NIH3T3, luminescence, 90 h. inhibition, % (concentration not given with the values). 300,000 tested, 1.4% active. AID 1885;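 active means mean inhibition across valid replicates above about 55%, limit read from the data; inconclusive means mean below that limit but half or more replicates reach it; inactive means mean below it, under half of replicates reach it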;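 further: signal also drops with host cell toxicity which is not excluded here; higher percent means less beta-gal luminescence so fewer parasites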
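Incubation – ≥90 h infection period, 3 h prior cell attachment · System – NIH/3T3 fibroblasts plus reporter T. cruzi · Doses – compound pinned at 50 nL/well, DMSO · Read-out basis – percent inhibition of parasite-derived β-gal signal · Signal – luminescent β-galactosidase signal after 60 min lysis · Also added – 5000 T. cruzi trypomastigotes/well · Medium – Low-serum DMEM with 2% FBS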
Beta apoptosis: blocks beta cell apoptosis. protection from apoptosis, % (no concentration beside the values). INS-1E cytokine-induced death, ATP luminescence, 48 h; percent of positive-control rescue, neutral wells zero. 300,000 tested, 0.8% active;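 active means Every replicate reaches about 75%, or at least half do and their mean reaches it too, limit read from the data; inconclusive means At least half of replicates reach the limit but their mean does not; inactive means Under half of replicates reach the limit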;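 further: higher means more ATP so stronger rescue from cytokine killing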
CSC inhib: blocks cancer stem cells. cancer stem cell-like cells viability, luminescence. inhibition, % at 7.5 µM. 300,000 tested, 1.1% active; in the data active means inhibition above about 75%; inconclusive means no clear call, values can overlap the other calls; tested in HMLE shEcad cells
SKKanGAS inh: blocks kanamycin growth of S. pyogenes SKKanGAS strain | BacTiter-Glo, 6 h | inhibition, % at 7.5 µM | 300,000 tested, 1.3% active | AID 1662;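 active means mean replicate score, as percent of positive control median, at least 50; inconclusive means mean below 50 but one replicate at or above 50; inactive means mean and every replicate below 50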;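 further: strain carries kanamycin resistance gene driven by streptokinase promoter and grows in 40 µg/ml kanamycin; loss of luminescence reflects streptokinase promoter inhibition or plain growth inhibition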
Mdm2-MdmX inh: human Mdm2/MdmX binding inhibition; O15151+Q00987; SaOS-2 split-luciferase Mdm2/MdmX complementation, luminescence; inhibition, % at 8 µM; 330,000 tested, 3% active;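 active means inhibition of at least 50% at 8 µM in the primary screen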
Target sequence (O15151 whole entry, looked up): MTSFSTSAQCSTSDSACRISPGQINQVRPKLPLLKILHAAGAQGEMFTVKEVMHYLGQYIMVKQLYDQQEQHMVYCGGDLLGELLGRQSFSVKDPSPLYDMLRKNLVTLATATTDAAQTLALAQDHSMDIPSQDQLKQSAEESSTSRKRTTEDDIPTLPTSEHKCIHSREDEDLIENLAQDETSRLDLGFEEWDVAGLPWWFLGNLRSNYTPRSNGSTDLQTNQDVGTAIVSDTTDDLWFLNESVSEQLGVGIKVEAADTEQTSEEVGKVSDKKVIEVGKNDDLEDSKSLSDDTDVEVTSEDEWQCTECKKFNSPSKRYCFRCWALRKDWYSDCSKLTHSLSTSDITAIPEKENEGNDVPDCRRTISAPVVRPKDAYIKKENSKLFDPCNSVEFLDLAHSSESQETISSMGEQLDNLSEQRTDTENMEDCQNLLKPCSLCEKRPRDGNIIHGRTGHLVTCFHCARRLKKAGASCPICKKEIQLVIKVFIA
Target sequence (Q00987 whole entry, looked up): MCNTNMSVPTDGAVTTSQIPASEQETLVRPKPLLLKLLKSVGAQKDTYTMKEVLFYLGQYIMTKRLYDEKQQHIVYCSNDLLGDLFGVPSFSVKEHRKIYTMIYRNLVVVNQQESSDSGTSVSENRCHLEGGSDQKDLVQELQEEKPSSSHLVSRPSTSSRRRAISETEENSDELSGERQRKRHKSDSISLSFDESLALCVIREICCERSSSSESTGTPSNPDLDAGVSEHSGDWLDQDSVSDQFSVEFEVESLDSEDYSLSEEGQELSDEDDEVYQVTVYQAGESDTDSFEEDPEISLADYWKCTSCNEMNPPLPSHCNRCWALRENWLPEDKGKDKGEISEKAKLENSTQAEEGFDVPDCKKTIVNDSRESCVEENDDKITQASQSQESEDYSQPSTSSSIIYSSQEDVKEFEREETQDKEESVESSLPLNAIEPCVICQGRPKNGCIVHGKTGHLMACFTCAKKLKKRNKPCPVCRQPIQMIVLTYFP
Large screens that a line does not name were inactive.

COc1ccc(S(=O)(=O)c2cnc3ccccc3n2)cc1	none
Cc1ccc(CS(=O)(=O)CCC(=O)NCc2ccccc2Cl)cc1	none
Cc1ccc(CNC(=O)c2ccc(Cl)c(S(=O)(=O)N3CCCCC3)c2)cc1	none (no result: Calb FLC, T cruzi inh, CSC inhib, SKKanGAS inh)
CCNC(=S)NNC(=O)c1cc(-c2ccc(OC)cc2)nc2ccccc12	Calb FLC 99
CC(=O)c1ccccc1OCCOCCOc1ccccc1C(C)=O	Beta apoptosis 108
Cc1onc(-c2c(Cl)cccc2Cl)c1NC(=O)NC1CCSC1 (configuration not stated)	none
Cc1[nH]n2c(=O)cc(C(C)(C)C)nc2c1-c1ccccc1	T cruzi inh 59, SKKanGAS inh 89
COc1cc(-c2nnc(SCc3cc(=O)oc4cc(O)c(O)cc34)o2)cc(OC)c1OC	Calb FLC 104 (no result: Beta apoptosis)
O=C(NC(=S)Nc1ccccc1)c1cc(-c2ccccc2)nc2ccccc12	none
Cc1ccccc1OCCCCCn1ccnc1	T cruzi inh 67
COC(=O)c1ccc(NC(=O)c2ccc[n+]([O-])c2)cc1	none
CCOC(=O)c1c(NC(=O)Cn2cc([N+](=O)[O-])cn2)sc2c1CCC2	none
N=C(N)c1ccc(OCCCCCOc2ccc(C(=N)N)cc2)cc1	SKKanGAS inh 108 (no result: Calb FLC)
COc1ccc(-c2oc3cc(O)c(OC)c(O)c3c(=O)c2OC)cc1	none (no result: Beta apoptosis)
O=c1c2ccccc2nc(SCCN2CCCCC2)n1CCc1ccccc1	T cruzi inh 63
CC(Nc1nc(-c2ccccc2O)nc2ccccc12)c1ccccc1 (configuration not stated)	SKKanGAS inh 58
COc1ccc(C(=O)NCC(c2ccccc2)N2CCCC2)cc1S(=O)(=O)N1CCOCC1 (configuration not stated)	none (no result: Calb FLC, T cruzi inh, CSC inhib, SKKanGAS inh)
O=C(NC(=S)NNC(=O)[C@H]1C[C@@H]1c1ccccc1)c1cccc(F)c1	T cruzi inh 58.3, SKKanGAS inh 99.2
Cc1c(Cl)ccc(S(=O)(=O)Nc2cccnc2)c1Cl	Calb FLC 77
CC(C)CN(C(=O)COC(=O)C12CC3CC(CC(Cl)(C3)C1)C2)c1c(N)n(Cc2ccccc2)c(=O)[nH]c1=O	Beta apoptosis 80.9
Cc1cccc(C(=O)N[C@H](C(=O)Nc2ccc(C)c(S(=O)(=O)N3CCOCC3)c2)C(C)C)c1	none (no result: Calb FLC, T cruzi inh, SKKanGAS inh)
COc1ccccc1NC(=O)C(C)OC(=O)CCSc1ccc(F)cc1 (configuration not stated)	none
CCN(c1ccccc1)S(=O)(=O)c1cccc(C(=O)OCC(=O)Nc2ccc(NC(C)=O)cc2)c1	none (no result: Calb FLC, T cruzi inh, SKKanGAS inh)
CCOC(=O)C1=CNS(=O)(=O)NC1c1ccccc1 (configuration not stated)	none (no result: Calb FLC, T cruzi inh, Beta apoptosis, CSC inhib, SKKanGAS inh)
CC(C)(CNC(=O)Cc1ccc(Cl)cc1Cl)N1CCCCC1	none
COC(=O)C1CCN(C(=O)c2cc(S(=O)(=O)N3CCCCC3)ccc2Cl)CC1	none (no result: Calb FLC, T cruzi inh, CSC inhib, SKKanGAS inh)
Clc1ccc(N/N=C/c2cccnc2)cc1	CSC inhib 84.6
COc1ccc(N2CC(C(=O)NCc3nnnn3-c3ccc(C)c(C)c3)CC2=O)cc1 (configuration not stated)	none
COC(=O)c1ccc(Oc2nc(SC)nc(N(C)C)n2)cc1	none
Cc1cccc(C)c1NC(=S)N(Cc1ccccc1)Cc1cccnc1	T cruzi inh 79.2
COc1cc(OC)cc(C(=O)Nc2nnc(NC(=S)Nc3ccccc3)s2)c1	SKKanGAS inh 52
COc1ccc(C(=O)N2CCc3c([nH]c4ccccc34)C2C(F)(F)F)cc1 (configuration not stated)	SKKanGAS inh 52
COc1ccc(OC)c(NC(=O)C2CCN(C(=O)C3CC(=O)N(c4ccc(C)cc4)C3)CC2)c1 (configuration not stated)	none
COC(=O)C1Cc2c([nH]c3ccccc23)C2(CCN(Cc3ccccc3)CC2)N1 (configuration not stated)	T cruzi inh 70.7 (no result: Beta apoptosis, CSC inhib)
COc1cccc(C(=O)/C=C/c2ccc(N3CCCCC3)c([N+](=O)[O-])c2)c1	CSC inhib 86
COc1ccc(CN2C(=O)[C@H]3Cc4c([nH]c5ccccc45)C(C)(C)N3C2=O)cc1	none
O=C(NCc1cccnc1)c1ccc(NS(=O)(=O)c2ccccc2)cc1	none
Cc1ccc(S(=O)(=O)NCCC(=O)OCc2ccc([N+](=O)[O-])cc2)cc1C	none
O=C(CCN1C(=O)/C(=C\c2ccccc2)SC1=S)NNC(=O)c1ccccc1O	SKKanGAS inh 51
Cn1cc(S(=O)(=O)NCc2ccc(Cl)cc2)c(=O)n(C)c1=O	none
O=C(CSc1nc(Nc2ccccc2)nc(N2CCOCC2)n1)Nc1ccc([N+](=O)[O-])cc1	T cruzi inh 57
CC(c1ccccc1)N1CCn2c(nc3cc(NS(C)(=O)=O)ccc32)C1 (configuration not stated)	Calb FLC 109
O=C(Nc1nc2ccccc2n1CCN1CCOCC1)c1ccc(COc2ccccc2Br)o1	SKKanGAS inh 50
CC(C)c1ccc(S(=O)(=O)N2CCC(C(=O)NCc3ccco3)CC2)cc1	none (no result: Calb FLC, T cruzi inh, Beta apoptosis, CSC inhib, SKKanGAS inh)
O=C(c1ccccc1)c1ccc(OCCCN2CCCC2)cc1	T cruzi inh 54.7
Cc1ccc2nc(-c3cccc(NS(C)(=O)=O)c3)cc(-c3ccccc3)c2c1	CSC inhib 115
CCN1CCN(CCCOc2ccc(-c3ccccc3)cc2)CC1	T cruzi inh 71.6, CSC inhib 125.2
COc1cc(OC)cc(C(=O)Nc2cccc(N3CCCC3)c2)c1	T cruzi inh 68
COC(=O)c1c(NC(=O)Cc2ccccc2)sc2c1CCN(C(C)C)C2	none
Cc1sc2ncnc(N/N=C/c3cccc(O)c3)c2c1C	none
Cc1cc(O)c(/C=N/Nc2ccc(Cl)cc2)c(=O)o1	Calb FLC 87
COc1ccc(CC(=O)N2CCCC2)c(OC)c1	none
COc1ccc(-c2cc(C(=O)Nc3sc4c(c3C#N)CCCC4)c3ccccc3n2)cc1	none (no result: Calb FLC, T cruzi inh, SKKanGAS inh, Mdm2-MdmX inh)
COc1ccccc1NS(=O)(=O)c1cc(N=N/C(C(=O)Nc2ccc(Cl)cc2)=C(/C)O)ccc1C	none (no result: Calb FLC, T cruzi inh, SKKanGAS inh)
CN1CCC(N(C)C(=O)c2ccccc2Nc2ccc(SC(F)F)cc2)CC1	T cruzi inh 59
N#Cc1ccc(C(=O)NCCCSc2ccccc2)cc1	none
C[C@H](CO)N1C[C@H](C)[C@@H](CN(C)Cc2ccccc2)Oc2ccc(NC(=O)Cn3cnnn3)cc2C1=O	none (no result: Calb FLC, T cruzi inh, SKKanGAS inh)
CC[C@]12c3[nH]c4cc(-c5ccco5)ccc4c3CCN1C(=O)[C@@H](CC(=O)NCCCN(C)C)C[C@@H]2C(=O)N1CCN(C(=O)c2ccco2)CC1	none (no result: Calb FLC, T cruzi inh, Beta apoptosis, CSC inhib, SKKanGAS inh)
CC(C)c1c(C#N)c(N)nc(SCC(=O)c2cc3ccccc3oc2=O)c1C#N	none
COc1ccc(-c2c(C)nn3c(NC4CCCC4)cc(C)nc23)cc1OC	none
